# A selection: hits, their analogues and other compounds. The true share with any hit is near 0.44%.
# FN deposit inh – fibronectin deposition inhibition. AH1F fibroblasts, Alexa488-fibronectin deposition fluorescence, overnight. inhibition, % at 12.6 µM. actives 0.086% (n = 350,000). AID 743247;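 active means mean inhibition across replicates of 30% or more, regardless of how many single replicates reach that level; inconclusive means mean under 30% yet at least half of replicates reach 30%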
#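 Material: AH1F fibroblast monolayer depositing Alexa488-labelled fibronectin into matrix / Amount: 10000 AH1F cells per well / Signal: fluorescence 485/525 nm / Medium: DMEM, 2% serum / Compound: single dose, pinned / Incubation: 1 h cell adhesion before compound, then overnight fibronectin incubation / Reagent: Alexa488-FN, 24 nM final / Read-out: inhibition of fibronectin deposition signal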
# ERp5 inh – blocks human ERp5 reductase activity on insulin | ERp5 insulin aggregation, absorbance 650 nm, 90 min | inhibition, % at 9.99 µM | actives 0.05% (n = 350,000) | AID 651711;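 active means mean replicate inhibition above about 25%, with every replicate also reaching it, limit read from the data, passing the limit was not always enough; inconclusive means only one of those two criteria met; inactive means neither criterion met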
# PglD DTNB – PglD (C. jejuni) enzyme inhibition. purified PglD enzyme, DTNB colorimetric CoA detection. inhibition, % at 12.5 µM. actives 0.098% (n = 360,000). AID 602405; in the data active means inhibition above about 16%, passing the limit was not always enough; inconclusive means no clear call, values can overlap the other calls
# RAD54 inh – inhibitors of human RAD54 branch migration. actives 0.14% (n = 360,000). RAD54 Holliday junction branch migration, FAM/BHQ fluorescence. inhibition, % at 10.4 µM. Q92698;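 active means mean normalized replicate activity at least 40 and at least half of replicates scoring 40 or more; inconclusive means only one of the two criteria met; inactive means mean below 40 and under half of replicates reaching 40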;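 further: inhibitors cause a drop in the FAM fluorescence signal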
# PDI turbidity – PDI (human) enzyme inhibition; P07237; PDI insulin aggregation turbidity, A650, 90 min; inhibition, % at 10 µM; actives 0.052% (n = 350,000); AID 588391;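 active means mean inhibition across replicates of 30% or more, whatever share of single replicates reach that level; inconclusive means mean inhibition below 30% while every single replicate reaches 30%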
# Target sequence (P07237 whole entry, looked up): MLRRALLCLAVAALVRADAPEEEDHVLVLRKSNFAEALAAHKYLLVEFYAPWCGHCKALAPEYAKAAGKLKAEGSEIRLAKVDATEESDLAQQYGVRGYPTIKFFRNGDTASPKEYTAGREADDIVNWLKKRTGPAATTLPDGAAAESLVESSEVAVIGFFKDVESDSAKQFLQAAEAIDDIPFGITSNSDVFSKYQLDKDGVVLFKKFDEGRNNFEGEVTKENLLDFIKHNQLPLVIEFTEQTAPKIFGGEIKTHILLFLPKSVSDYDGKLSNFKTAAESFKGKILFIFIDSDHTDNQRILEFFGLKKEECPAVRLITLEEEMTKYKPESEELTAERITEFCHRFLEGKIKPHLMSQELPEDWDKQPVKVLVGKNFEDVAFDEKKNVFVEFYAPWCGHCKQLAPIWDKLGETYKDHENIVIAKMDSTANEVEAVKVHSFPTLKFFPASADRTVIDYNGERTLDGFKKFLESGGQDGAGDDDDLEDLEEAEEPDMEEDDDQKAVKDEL
# S100A4 inh HTS – blocks human S100A4 binding to myosin IIA peptide | P26447 | S100A4/TAMRA-MyoIIA peptide fluorescence polarization | inhibition, % at 10.7 µM | actives 0.14% (n = 360,000) | AID 652163;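 active means mean inhibition of at least 70% across replicates, with every replicate also reaching that level; inconclusive means mean inhibition reaches 70% but some replicates fall short; inactive means mean inhibition below 70%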
# Target sequence (P26447 whole entry, looked up): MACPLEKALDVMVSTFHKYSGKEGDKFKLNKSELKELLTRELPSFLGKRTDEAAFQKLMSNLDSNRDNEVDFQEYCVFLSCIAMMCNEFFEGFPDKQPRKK
#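 incubation = readout 5 min after mixing, signal stable up to 60 min | system = S100A4 monomer protein | buffer or medium = HEPES pH 7.2 with CaCl2, KCl, NaCl, DTT, Triton | benchmarks = neutral control DMSO, positive control TFP | also added = fluorescent myosin IIA peptide, 5 nM | compound dosing = one concentration per compound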
# Rad54 DNA ctr – DNA binding artifact in Rad54 counter-screen. AID 651673. actives 8% (n = 460). AC50, µM (doses to about 35 µM). shares compounds with RAD54 inh. Acridine orange-DNA displacement, fluorescence polarization, 20 min;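 active means signal drop giving an AC50 within twice the top valid tested concentration of each sample, actives reach about 35 µM in these data; inactive means activity opposite to expected, plus the rest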;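 further: polarization loss reports compound binding to salmon sperm DNA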
# PglD confirm – PglD (C. jejuni) inhibition confirmation; shares compounds with PglD DTNB; Purified C. jejuni PglD, DTNB absorbance 412 nm; inhibition, % at 20 µM; 320 tested, under 10 active;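 active means mean inhibition across replicates of at least 20% with every single replicate also at 20% or more; inconclusive means mean inhibition at least 20% but some replicate falls below 20%; inactive means mean inhibition under 20% and not all replicates reach it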;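 further: initial rate of CoA release by acetyl transfer from AcCoA to the UDP-4-amino sugar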
# Hits are given with their value; – = inactive; ? = inconclusive; · = no result shown.
SMILES,FN deposit inh,ERp5 inh,PglD DTNB,RAD54 inh,PDI turbidity,S100A4 inh HTS,Rad54 DNA ctr,others
Cn1c(C(=O)NCCN2CCCCCC2)cc2c(=O)n(C)c3ccccc3c21,–,–,–,56.3,·,–,–,
Nc1nc(N)c2c(ccc3nccc32)[nH]1,–,–,·,61.8,–,–,–,
COc1ccccc1-c1ccc2c(c1)O[C@H](CN(C)C(=O)c1ccccc1)[C@@H](C)CN([C@H](C)CO)S2(=O)=O,·,–,–,–,·,–,·,
CCOC(=O)c1cnc2ccc(OCC)cc2c1NCCCN1CCOCC1,–,–,–,100.8,–,–,–,
CCN(CC)CCNc1nc(SC)nc2sc3c(c12)CCN(C)C3,–,–,–,53.0,–,–,–,
CCN1CCN(C(=S)Nc2ccc3nc(N4CCN(C)CC4)cc(C)c3c2)CC1,–,–,–,56,–,–,–,
CCN1CCN(CCCNC(=O)c2cc3c(=O)oc4ccc(C)cc4c3s2)CC1,–,–,–,52.6,–,–,–,
CN1C(=O)c2cc(NC(=O)C3CCOCC3)ccc2OC[C@@H]2O[C@H](CC(=O)NC3CCCC3)CC[C@@H]21,–,–,–,–,·,–,·,
CN(C)CCN(C(=O)c1ccc2c(c1)OCCO2)c1nc2c(Cl)cccc2s1,–,–,–,51,–,–,–,
CNC[C@H]1OCCCC[C@H](C)Oc2ccc(NC(=O)NC3CCCCC3)cc2C(=O)N([C@H](C)CO)C[C@H]1C,·,–,–,–,·,–,·,
O=C(C[C@@H]1CC[C@@H]2[C@H](COC[C@@H](O)CN2CC2CCCC2)O1)NCc1ccc(Cl)cc1,–,–,·,·,·,–,·,
CCN1CCN(c2cc(C)c3cc(NC(=S)N4CCCC4)ccc3n2)CC1,–,–,·,·,–,–,·,
CCCC(c1nnnn1Cc1ccc(OC)cc1)N1CCN(c2ccccc2)CC1 (stereo unspecified),·,·,–,?,–,·,–,
COc1cc2nc(NCC3CCCO3)n3nc(-c4cccnc4)nc3c2cc1OC (stereo unspecified),·,·,–,–,–,·,·,
CCN(CC)CCCNc1nc(-c2ccccc2)nc2ccccc12,–,·,–,85,–,·,–,
COCCn1c(=N)c(C(=O)NCCc2ccc(OC)cc2)cc2c(=O)n3cccc(C)c3nc21,·,·,·,·,–,·,·,
COc1ccccc1CNC(=O)c1cccs1,·,·,–,62.8,–,·,–,
CC(=O)Nc1cc(-c2cccc(C(=O)NCCN(C)C)c2)cn2c(-c3ccc(C(C)=O)cc3)cnc12,–,–,–,100.8,–,–,–,
C/C=C/c1ccc2c(c1)O[C@H](CN(C)S(C)(=O)=O)[C@H](C)CN([C@@H](C)CO)S2(=O)=O,–,–,–,–,·,–,·,
O=C(c1ccccc1)N1CC(=O)N2[C@H](C1)[C@@H](c1ccc(C#CCC3CCCC3)cc1)[C@@H]2CO,·,–,·,·,·,–,·,
CCN1CCCC1CNC(=O)c1cc2c(-c3cccc(OC)c3)nn(C)c2s1 (stereo unspecified),–,·,–,50,–,·,–,
CCOC(=O)C1CCN(S(=O)(=O)c2ccc(C)c(C(=O)NC3CCCCC3)c2)CC1,–,–,–,–,–,–,·,
CCOC(=O)c1c(C)n(C)c2ccc(OCC(O)CN3CCN(C)CC3)cc12 (stereo unspecified),–,–,–,?,–,–,–,
CCN1CCN(S(=O)(=O)c2ccc(Cl)c(C(=O)Nc3nnc(C)s3)c2)CC1,–,–,–,–,–,–,·,
O=C1N[C@H](c2ccccc2)COCc2cn(nn2)CC[C@H](Cc2ccc(C(F)(F)F)cc2)C(=O)N[C@H](c2ccccc2)COCc2cn(nn2)CC[C@@H]1Cc1ccc(C(F)(F)F)cc1,–,·,·,·,·,·,·,
SMILES,FN deposit inh,ERp5 inh,PglD DTNB,RAD54 inh,PDI turbidity,S100A4 inh HTS,Rad54 DNA ctr,others
C[C@H](NC(=O)c1nc[nH]c1C(=O)N1CCN(C(=O)OC(C)(C)C)CC1)C(=O)OCc1ccccc1,–,–,–,–,–,–,·,
CN1C(=O)NC(c2ccccc2[N+](=O)[O-])C2=C1CC(C)(C)CC2=O (stereo unspecified),–,–,·,·,–,–,·,
CC1CCCCC1NC(=O)C1Cc2ccccc2CN1S(C)(=O)=O (stereo unspecified),·,·,–,?,–,·,–,
CCn1cc(C(=O)NCCN(C)C)c(=O)c2cc(F)c(N3CCN(C)CC3)cc21,–,–,–,59.3,–,–,–,
O=C(NCCC1=CCCCC1)c1cnsn1,·,·,42,–,–,·,·,PglD confirm=–
COc1ccc(Cn2nnnc2C(CC(C)C)N2CCN(c3ccccc3)CC2)cc1 (stereo unspecified),·,·,·,–,–,·,·,
CN(C)CCOc1nc(-c2ccccc2)nc2c1oc1ccccc12,·,·,–,81,–,·,–,
O=C(CC1CC1)N[C@H]1C[C@@H]2O[C@H](CO)CC[C@@H]2O[C@@H]1CCc1ccc(C#Cc2ccccc2)cc1,·,–,·,·,·,–,·,
C[C@@H]1CN([C@H](C)CO)C(=O)c2cccc(NC(=O)c3ccc(-c4nccs4)cc3)c2O[C@@H]1CN(C)C,–,–,–,–,·,–,·,
CC(C)OCCCNC(=O)c1cc2c(=O)n(C)c3ccccc3c2n1C,–,–,–,–,·,–,·,
Cc1ccc(CN(c2ccc(C(=O)NCc3ccc4c(c3)OCO4)cc2)S(C)(=O)=O)cc1,·,·,27,–,–,·,·,PglD confirm=–
CC(C(=O)N1CCCc2c1c(=O)oc1ccc(O)cc21)N1CCc2ccccc2C1 (stereo unspecified),·,·,23,–,–,·,·,PglD confirm=–
O=C(CN1CCCC1)Nc1ccc(-c2nc3cc(NC(=O)CN4CCCC4)ccc3o2)cc1,·,·,–,?,–,·,–,
CC1CCCN(CCCNC(=O)c2cc3c(Cl)nc4ccccc4c3s2)C1 (stereo unspecified),–,–,–,92.0,–,–,–,
O=c1oc2c(CN3CCOCC3)c(O)ccc2c2c1CCC2,–,·,–,–,–,·,·,
COc1cccc(CN2CC3(CN(C(C)=O)C3)c3c(n(C)c4cc(OC)ccc34)[C@H]2CO)c1,·,–,·,·,·,–,·,
COc1ccc(-c2cc3nc(NCCCN(C)C)n(C)c(=O)c3s2)cc1OC,–,–,–,69,–,–,–,
CCC(=O)C1=C(O)C(c2cccc(Oc3ccccc3)c2)CCC1=O (stereo unspecified),–,–,28,–,–,–,·,PglD confirm=–
COCC(=O)Nc1ccc2c(c1)C(=O)N(C)C[C@H](OC)[C@@H](C)CN(Cc1cccc(F)c1)[C@@H](C)CO2,–,–,–,–,·,–,·,
C=CCNc1nc(Cl)nc(Nc2ccc(OCC)cc2)n1,–,–,29,–,–,–,·,PglD confirm=–
Cc1cccc(S(=O)(=O)NC[C@@H]2CC[C@H]3NC[C@H]3O2)c1,·,–,·,·,·,–,·,
CC(=O)N1[C@@H]2c3ccc(-c4ccncc4)c(=O)n3C[C@H]1[C@H](CO)[C@H]2C(=O)NC1Cc2ccccc2C1,·,–,–,–,·,–,·,
